From PMC5083853 (Bioorganic & medicinal chemistry, 2016) come the findings set out here.

Data set [1] deals with M9-ENL1 cells. Description: Cytotoxicity against M9-ENL1 leukemia cells. In kind it is cell-based. Particulars: for fold lower LC50 of C9 analog vs. C14-functionalized counterpart: 4, 6, 11 compared to 5, 7, 12.
Data set [2] can be described thus: Human umbilical cord blood cell cytotoxicity test. Particulars: human, hUBC LC50, human umbilical cord blood cells, cell viability, mean ± SD (n = 3). In kind it is cell-based. The gist of the method:
(§1)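 Fresh cord blood (within 48 h of collection) was separated on a Ficoll-Paque gradient and cultured without cryopreservation at 37 °C, 5% CO2, in serum-free Iscove's MDM with 20% BIT 9500, LDL and β-mercaptoethanol. Cells got ≥3 doses of test compound from DMSO stock for 24 h, were stained for CD45, CD34 and DAPI, and were analysed by flow cytometry. Viable CD34+CD45dim percentage was compared with vehicle.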

For data set [3], the system named is human umbilical cord blood cells (hUBC). Description: Human umbilical cord blood cell cytotoxicity test. The data set is classed as cell-based. To be noted: read-out: hUBC LC50; human umbilical cord blood cells, 24 h, cell viability, mean ± SD (n = 3). The gist of the method: as §1
A short description of data set [4]: Solubility in buffered solutions at neutral pH. In kind it is physicochemical.

Some results are limits rather than exact numbers.

With `C=C1C(=O)O[C@H]2[C@H]1C[C@H](OC(=O)c1ccc3ccccc3c1)/C(C)=C/CC[C@@]1(C)O[C@@H]21` [Compound 4, (3aS,5S,9aR,10aS,10bS,E)-6,9a-dimethyl-3-methylene-2oxo2,3,3a,4,5,8,9,9a,10a,10bdecahydrooxireno[2′,3′:9,10]cycl odeca [1,2-b]furan-5-yl 2-naphthoate], in data set [1], the “fold lower LC50 of C9 analog vs. C14-functionalized counterpart” value was 2- to 3 fold.

As to `C=C1C(=O)O[C@H]2[C@H]1C[C@H](OC(=O)c1cn(C)c3ccccc13)/C(C)=C/CC[C@@]1(C)O[C@@H]21` [Compound 6, (3aS,5S,9aR,10aS,10bS,E)-6,9a-dimethyl-3-methylene-2-oxo-2,3,3a,4,5,8,9,9a,10a,10b decahydrooxireno [2′,3′:9,10] cyclodeca[1,2-b]furan-5-yl 1-methyl-1H-indole-3-carboxylate], the “fold lower LC50 of C9 analog vs. C14-functionalized counterpart” value in data set [1] is given as 2- to 3 fold.

`C=C1C(=O)O[C@H]2[C@H]1C[C@H](OC(=O)c1cc(-c3ccc(Cl)cc3)on1)/C(C)=C/CC[C@@]1(C)O[C@@H]21` [Compound 11, (3aR,5S,9aR,10aS,10bS,E)-6,9a-dimethyl-3-methylene-2-oxo-2,3,3a,4,5,8,9,9a,10a,10b-decahydrooxireno[2′,3′:9,10] cyclodeca[1,2-b]furan-5-yl 5-(4-chlorophenyl)isoxazole-3-carboxylate]: in data set [1], the “fold lower LC50 of C9 analog vs. C14-functionalized counterpart” value was 2- to 3 fold.

For the molecule `C=C1C(=O)O[C@H]2[C@H]1CC/C(COCc1ccccc1)=C/CC[C@@]1(C)O[C@@H]21` [Compound 14, (3aR,9aR,10aS,10bS,Z)-6-((benzyloxy)methyl)-9a-methyl-3-methylene-3a,4,5,8,9,9a,10a,10b-octahydrooxireno[2′,3′:9,10] cyclodeca[1,2-b]furan-2(3H)-one], the “fold lower cytotoxicity compared to C14-benzoylated counterpart” value in data set [1] is 2 fold.

Turning to `C=C1C(=O)O[C@H]2[C@H]1C[C@H](OC(C(=O)OCC)c1ccccc1C(F)(F)F)/C(C)=C/CC[C@@]1(C)O[C@@H]21` (stereo partly drawn) [Compound 20, ethyl2-(((3aR,5S,9aR,10aS,10bS,E)-6,9a-dimethyl-3-methylene-2-oxo-2,3,3a,4,5,8,9,9a,10a,10b-decahydrooxireno [2′,3′:9,10]cyclodeca[1,2-b]furan-5-yl)oxy)-2-(2-(trifluoromethyl)phenyl)acetate], the “fold lower LC50 than the phenyl-containing counterparts (18, 19)” value in data set [1] was 2- to 3 fold.

As for `C=C1C(=O)O[C@H]2[C@H]1CC/C(COC(C(=O)OCC)c1ccccc1C(F)(F)F)=C/CC[C@@]1(C)O[C@@H]21` (stereo partly drawn) [Compound 21, ethyl2-(((3aR,9aR,10aS,10bS,Z)-9a-methyl-3-methylene-2-oxo-2,3,3a,4,5,8,9,9a,10a,10b-decahydrooxireno[2′,3′:9,10]cyclodeca[1,2-b]furan-6-yl)methoxy)-2-(2-(trifluoromethyl)phenyl)acetate], in data set [1], the “fold lower LC50 than the phenyl-containing counterparts (18, 19)” value was 2- to 3 fold.

Regarding `C=C1C(=O)O[C@H]2[C@H]1C[C@H](OC(C(=O)OCC)c1ccc(C(F)(F)F)cc1)/C(C)=C/CC[C@@]1(C)O[C@@H]21` (stereo partly drawn) [Compound 22, ethyl 2-(((3aR,5S,9aR,10aS,10bS,E)-6,9a-dimethyl-3-methylene-2-oxo-2,3,3a,4,5,8,9,9a,10a,10b-decahydrooxireno [2′,3′:9,10]cyclodeca[1,2-b]furan-5-yl)oxy)-2-(4-(trifluoromethyl)phenyl)acetate], the “fold lower LC50 than the phenyl-containing counterparts (18, 19)” value in data set [1] is 2- to 3 fold.

In turn, `C=C1C(=O)O[C@H]2[C@H]1C[C@H](OC(C(=O)OCC)c1ccc(C(F)(F)F)cc1)/C(C)=C/CC[C@@]1(C)O[C@@H]21` (stereo partly drawn) [Compound 22a, ethyl 2-(((3aR,5S,9aR,10aS,10bS,E)-6,9a-dimethyl-3-methylene-2-oxo-2,3,3a,4,5,8,9,9a,10a,10b-decahydrooxireno [2′,3′:9,10]cyclodeca[1,2-b]furan-5-yl)oxy)-2-(4-(trifluoromethyl)phenyl)acetate] displayed a CC50 at 24 h in data set [2] greater than 5 µM.

For `C=C1C(=O)O[C@@H]2[C@@H]1CC/C(COC(C(=O)OCC)c1ccc(C(F)(F)F)cc1)=C/CC[C@]1(C)O[C@H]21` (stereo partly drawn) [Compound 23, ethyl 2-(((3aR,9aR,10aS,10bS,Z)-9a-methyl-3-methylene-2-oxo-2,3,3a,4,5,8,9,9a,10a,10b-decahydrooxireno[2′,3′:9,10]cyclodeca[1,2-b]furan-6-yl)methoxy)-2-(4-(trifluoromethyl)phenyl)acetate], the “fold lower LC50 than the phenyl-containing counterparts (18, 19)” value in data set [1] is listed as 2- to 3 fold.

With `C=C1C(=O)O[C@@H]2[C@@H]1CC/C(COC(C(=O)OCC)c1ccc(C(F)(F)F)cc1)=C/CC[C@]1(C)O[C@H]21` (stereo partly drawn) [Compound 23b, ethyl 2-(((3aR,9aR,10aS,10bS,Z)-9a-methyl-3-methylene-2-oxo-2,3,3a,4,5,8,9,9a,10a,10b-decahydrooxireno[2′,3′:9,10]cyclodeca[1,2-b]furan-6-yl)methoxy)-2-(4-(trifluoromethyl)phenyl)acetate], in data set [3], the CC50 was greater than 5 µM.

`C=C1C(=O)O[C@H]2[C@H]1C[C@H](OC(C(=O)OCc1ccccc1)c1ccccc1)/C(C)=C/CC[C@@]1(C)O[C@@H]21` (stereo partly drawn) [Compound 25a, benzyl 2-(((3aR,5S,9aR,10aS,10bS,E)-6,9a-dimethyl-3-methylene-2-oxo-2,3,3a,4,5,8,9,9a,10a,10b-decahydrooxireno [2′,3′:9,10]cyclodeca[1,2-b]furan-5-yl)oxy)-2-phenylacetate] had a CC50 at 24 h in data set [2] greater than 5 µM.

In the case of `C=C1C(=O)O[C@H]2[C@H]1C[C@H](OC(C(=O)OCc1ccccc1)c1ccccc1)/C(C)=C/CC[C@@]1(C)O[C@@H]21` (stereo partly drawn) [Compound 25b, benzyl 2-(((3aR,5S,9aR,10aS,10bS,E)-6,9a-dimethyl-3-methylene-2-oxo-2,3,3a,4,5,8,9,9a,10a,10b-decahydrooxireno [2′,3′:9,10]cyclodeca[1,2-b]furan-5-yl)oxy)-2-phenylacetate], the CC50 in data set [3] is greater than 5 µM.

In the case of `C=C1C(=O)O[C@H]2[C@H]1C[C@H](OC(C(=O)OCCN1CCOCC1)c1ccccc1)/C(C)=C/CC[C@@]1(C)O[C@@H]21` (stereo partly drawn) [Compound 27, 2-morpholinoethyl2-(((3aR,5S,9aR,10aS,10bS,E)-6,9a-dimethyl-3-methylene-2-oxo-2,3,3a,4,5,8,9,9a,10a,10b-decahydrooxireno[2′,3′:9,10]cyclodeca[1,2-b]furan-5-yl)oxy)-2-phenyl acetate], in data set [4], the “solubility in buffered solutions” value was “improved solubility”. Moreover, in data set [1], the “fold reduction of activity compared to PTL” value (“fold reduction of activity” for short) fell in the range of 3 to 5 folds.

`C=C1C(=O)O[C@H]2[C@H]1CC/C(COC(C(=O)OCCN1CCOCC1)c1ccccc1)=C/CC[C@@]1(C)O[C@@H]21` (stereo partly drawn) [Compound 28, 2-morpholinoethyl 2-(((3aR,9aR,10aS,10bS,Z)-9a-methyl-3-methylene-2-oxo-2,3,3a,4,5,8,9,9a,10a,10b-decahydrooxireno [2′,3′:9,10]cyclodeca[1,2-b]furan-6-yl)methoxy)-2-phenylacetate]: the “solubility in buffered solutions” value in data set [4] is given as “improved solubility”. In addition, in data set [1], the “fold reduction of activity” value is listed as 3 to 5 folds.

As to `C=C1C(=O)O[C@H]2[C@H]1CC/C(COC(C(=O)OCCN1CCCC1)c1ccccc1)=C/CC[C@@]1(C)O[C@@H]21` (stereo partly drawn) [Compound 29, 2-(pyrrolidin-1-yl)ethyl 2-(((3aR,5S,9aR,10aS,10bS,E)-6,9a-dimethyl-3-methylene-2-oxo-2,3,3a,4,5,8,9,9a,10a,10b-decahydrooxireno[2′,3′:9,10]cyclodeca[1,2-b]furan-5-yl)oxy)-2-phenylacetate], the “solubility in buffered solutions” value in data set [4] is recorded as “improved solubility”. Moreover, the “fold reduction of activity” value in data set [1] fell in the range of 3 to 5 folds.

Molecule `C=C1C(=O)O[C@H]2[C@H]1CC/C(C)=C/CC[C@@]1(C)O[C@@H]21` [PTL, parthenolide, reference compound] yielded a CC50 at 24 h in data set [2] greater than 20 µM.
